Source: ChEMBL document CHEMBL1759994, “The discovery and synthesis of potent zwitterionic inhibitors of renin” (Bioorg Med Chem Lett, 2011)

Legend:
Cytochrome P450 3A4 [1] = biological target: T1, Cytochrome P450 3A4 (Homo sapiens, UniProt P08684); assay: Inhibition of human CYP3A4 in human liver microsomes assessed as formation of 6beta-hydroxy-testosterone using testosterone as substrate by high throughput mass spectrometry preincubated for 30 mins in presence of NADPH; format: ADME, Microsome
T1 sequence (P08684 whole entry): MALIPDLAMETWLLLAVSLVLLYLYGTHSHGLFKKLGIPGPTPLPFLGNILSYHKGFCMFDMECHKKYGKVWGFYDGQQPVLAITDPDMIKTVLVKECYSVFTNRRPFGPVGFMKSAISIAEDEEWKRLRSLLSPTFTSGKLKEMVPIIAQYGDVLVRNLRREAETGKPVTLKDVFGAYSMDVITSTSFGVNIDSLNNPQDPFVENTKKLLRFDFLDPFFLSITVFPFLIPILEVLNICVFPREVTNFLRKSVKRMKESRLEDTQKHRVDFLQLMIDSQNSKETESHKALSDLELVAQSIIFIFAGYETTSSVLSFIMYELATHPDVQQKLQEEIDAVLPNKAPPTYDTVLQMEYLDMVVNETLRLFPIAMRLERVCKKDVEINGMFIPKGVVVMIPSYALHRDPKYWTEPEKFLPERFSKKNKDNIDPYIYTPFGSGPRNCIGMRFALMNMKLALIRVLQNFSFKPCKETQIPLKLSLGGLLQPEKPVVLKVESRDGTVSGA

Cytochrome P450 3A4 [2] = biological target: T1, Cytochrome P450 3A4; assay: Inhibition of human CYP3A4 in human liver microsomes assessed as formation of 6beta-hydroxy-testosterone using testosterone as substrate by high throughput mass spectrometry in absence of NADPH; format: ADME, Microsome
[3] = biological target: Voltage-gated inwardly rectifying potassium channel KCNH2 (Homo sapiens, UniProt Q12809); assay: Binding affinity to human ERG
Sequence of Voltage-gated inwardly rectifying potassium channel KCNH2 (Q12809 whole entry): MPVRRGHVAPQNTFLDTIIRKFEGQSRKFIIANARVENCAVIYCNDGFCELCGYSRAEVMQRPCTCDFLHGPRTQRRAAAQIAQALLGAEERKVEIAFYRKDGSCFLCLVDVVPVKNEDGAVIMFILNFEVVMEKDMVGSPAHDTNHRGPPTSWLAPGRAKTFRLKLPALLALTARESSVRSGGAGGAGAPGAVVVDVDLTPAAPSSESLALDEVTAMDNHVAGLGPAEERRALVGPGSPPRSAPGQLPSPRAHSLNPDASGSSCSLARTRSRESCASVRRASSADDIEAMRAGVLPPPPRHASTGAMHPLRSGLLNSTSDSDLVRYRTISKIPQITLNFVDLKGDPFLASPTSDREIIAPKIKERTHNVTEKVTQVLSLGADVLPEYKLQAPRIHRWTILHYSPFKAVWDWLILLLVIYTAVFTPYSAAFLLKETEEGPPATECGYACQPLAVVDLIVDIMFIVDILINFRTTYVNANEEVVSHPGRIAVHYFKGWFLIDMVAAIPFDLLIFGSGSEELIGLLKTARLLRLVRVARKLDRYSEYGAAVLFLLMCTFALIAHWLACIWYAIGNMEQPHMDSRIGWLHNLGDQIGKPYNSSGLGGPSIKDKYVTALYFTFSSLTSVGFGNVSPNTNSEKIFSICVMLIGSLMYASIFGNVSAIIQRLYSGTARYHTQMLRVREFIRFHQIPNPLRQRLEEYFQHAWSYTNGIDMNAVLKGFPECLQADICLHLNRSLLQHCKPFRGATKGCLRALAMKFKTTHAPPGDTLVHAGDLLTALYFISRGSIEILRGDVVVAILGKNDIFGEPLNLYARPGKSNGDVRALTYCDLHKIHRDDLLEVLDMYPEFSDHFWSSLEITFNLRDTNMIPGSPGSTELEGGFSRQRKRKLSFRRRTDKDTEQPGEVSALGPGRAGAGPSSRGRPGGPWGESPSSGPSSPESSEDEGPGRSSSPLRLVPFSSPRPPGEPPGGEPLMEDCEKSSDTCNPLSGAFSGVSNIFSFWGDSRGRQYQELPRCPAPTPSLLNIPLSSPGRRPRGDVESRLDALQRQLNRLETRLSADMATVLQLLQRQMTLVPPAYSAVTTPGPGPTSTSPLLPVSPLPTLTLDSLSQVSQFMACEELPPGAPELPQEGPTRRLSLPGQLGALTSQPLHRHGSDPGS

CYP3A4 = CYP3A4 (Homo sapiens, UniProt P08684); assay: Ratio of IC50 for human CYP3A4 in absence of NADPH to IC50 for human CYP3A4 preincubated for 30 mins in presence of NADPH; conditions: read-out: Ratio IC50
Sequence of CYP3A4 (P08684 whole entry): as the sequence (P08684 whole entry) above

Renin [4] = biological target: T2, Renin (Homo sapiens, UniProt P00797); assay: Inhibition of human recombinant renin in human citreated-plasma
T2 sequence (P00797 whole entry): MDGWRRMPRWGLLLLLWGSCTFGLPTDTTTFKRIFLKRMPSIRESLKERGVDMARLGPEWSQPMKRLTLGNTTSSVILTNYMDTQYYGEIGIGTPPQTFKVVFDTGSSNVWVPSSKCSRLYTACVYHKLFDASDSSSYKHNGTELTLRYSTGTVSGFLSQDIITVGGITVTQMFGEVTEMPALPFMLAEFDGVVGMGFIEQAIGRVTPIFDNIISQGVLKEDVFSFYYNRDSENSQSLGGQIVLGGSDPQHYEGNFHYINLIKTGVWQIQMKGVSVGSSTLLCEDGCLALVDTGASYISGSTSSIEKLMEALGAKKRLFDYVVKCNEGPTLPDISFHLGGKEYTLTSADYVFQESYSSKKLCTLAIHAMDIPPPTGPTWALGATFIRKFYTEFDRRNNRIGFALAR

Renin [5] = biological target: T2, Renin; assay: Inhibition of human recombinant renin in PBS buffer using tetradecapeptide at pH 7.4
[6] = AUC (0 to 24 hrs) in Sprague-Dawley rat at 30 mg/kg, po as 0.5% methocel suspension; format: ADME, organism-based; design: time < 24 hr, dose 30 mg/kg, route oral; conditions: plasma
Blood [7] = assay: Metabolic stability in Sprague-Dawley rat whole blood assessed as conversion to (1R,2R)-2-((3-(((3R,4S)-N-cyclopropyl-4-(4-(2-(2,6-dichloro-4-methylphenoxy)ethoxy)phenyl)piperidine-3-carboxamido)methyl)-5-(3-methoxypropyl)phenoxy)methyl)cyclopropanecarboxylic acid after 20 mins; format: ADME, tissue-based
Summary of the method: (§1)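 Prodrugs were incubated for 20 min in rat or human whole blood, or in rat or human liver S9 fraction (n = 2). The read-out was % conversion to the parent carboxylic acid.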

Liver [8] = assay: Metabolic stability in Sprague-Dawley rat liver S9 fraction assessed as conversion to (1R,2R)-2-((3-(((3R,4S)-N-cyclopropyl-4-(4-(2-(2,6-dichloro-4-methylphenoxy)ethoxy)phenyl)piperidine-3-carboxamido)methyl)-5-(3-methoxypropyl)phenoxy)methyl)cyclopropanecarboxylic acid after 20 mins; format: ADME, subcellular; conditions: s9, 20 min; summary of the method: as §1
Blood [9] = assay: Metabolic stability in human whole blood assessed as conversion to (1R,2R)-2-((3-(((3R,4S)-N-cyclopropyl-4-(4-(2-(2,6-dichloro-4-methylphenoxy)ethoxy)phenyl)piperidine-3-carboxamido)methyl)-5-(3-methoxypropyl)phenoxy)methyl)cyclopropanecarboxylic acid after 20 mins; format: ADME, tissue-based; summary of the method: as §1
Liver [10] = assay: Metabolic stability in human liver S9 fraction assessed as conversion to (1R,2R)-2-((3-(((3R,4S)-N-cyclopropyl-4-(4-(2-(2,6-dichloro-4-methylphenoxy)ethoxy)phenyl)piperidine-3-carboxamido)methyl)-5-(3-methoxypropyl)phenoxy)methyl)cyclopropanecarboxylic acid after 20 mins; format: ADME, subcellular; conditions: s9, 20 min; summary of the method: as §1
[11] = AUC (0 to 24 hrs) in Sprague-Dawley rat at 20 mg/kg, po as 0.5% methocel suspension; format: ADME, organism-based; design: time < 24 hr, dose 20 mg/kg, route oral; conditions: plasma
[12] = Clearance in Sprague-Dawley rat at 30 mg/kg, po in 0.5% methocel and 3 to 5 mg/kg, iv in 60% PEG 200; conditions: in vivo
[13] = Oral bioavailability in Sprague-Dawley rat at 30 mg/kg as 0.5% methocel suspension; format: ADME, organism-based; conditions: in vivo

Compound COCCCc1cc(CN(C(=O)[C@H]2CNCC[C@@H]2c2ccc(OCCOc3c(Cl)cc(C)cc3Cl)cc2)C2CC2)cc(OCC2(CC#N)CC2)c1 has an IC50 (Cytochrome P450 3A4 [1]) of 1400 nM, an IC50 (Cytochrome P450 3A4 [2]) of 19600 nM and a Ki [3] of 60 nM. For the same compound, the IC50 shift (CYP3A4) was 14.1, the IC50 (Renin [4]) was 10.9 nM and the IC50 (Renin [5]) was 0.028 nM.
With COCCCc1cc(CN(C(=O)[C@H]2CNCC[C@@H]2c2ccc(OCCOc3c(Cl)cc(C)cc3Cl)cc2)C2CC2)cc(OCCOC)c1 the IC50 (Cytochrome P450 3A4 [1]) was 2400 nM, the IC50 (Cytochrome P450 3A4 [2]) was 21600 nM and the Ki [3] was 80 nM.
COCCCc1cc(CN(C(=O)[C@H]2CNCC[C@@H]2c2ccc(OCCOc3c(Cl)cc(C)cc3Cl)cc2)C2CC2)cc(OCCN(C)C)c1 gave an IC50 (Cytochrome P450 3A4 [1]) of 1400 nM, an IC50 (Cytochrome P450 3A4 [2]) of 22700 nM and a Ki [3] of 180 nM.
With COCCCc1cc(CN(C(=O)[C@H]2CNCC[C@@H]2c2ccc(OCCOc3c(Cl)cc(C)cc3Cl)cc2)C2CC2)cc(OCCCNS(C)(=O)=O)c1 the Ki [3] was 80 nM, the IC50 (Renin [4]) was 2.9 nM and the IC50 (Renin [5]) was 0.028 nM.
Work on CCNC(=O)NCCCOc1cc(CCCOC)cc(CN(C(=O)[C@H]2CNCC[C@@H]2c2ccc(OCCOc3c(Cl)cc(C)cc3Cl)cc2)C2CC2)c1 yielded an IC50 (Cytochrome P450 3A4 [1]) of 2400 nM, an IC50 (Cytochrome P450 3A4 [2]) of 6300 nM and a Ki [3] of 150 nM. It also gave an IC50 shift (CYP3A4) of 2.6, an IC50 (Renin [4]) of 3.3 nM and an IC50 (Renin [5]) of 0.022 nM.
In the case of COCCCc1cc(CN(C(=O)[C@H]2CNCC[C@@H]2c2ccc(OCCOc3c(Cl)cc(C)cc3Cl)cc2)C2CC2)cc(OCC(C)(C)O)c1, the IC50 (Cytochrome P450 3A4 [1]) is reported as 5600 nM, the IC50 (Cytochrome P450 3A4 [2]) is reported as > 50000 nM and the Ki [3] is reported as 130 nM.
With COCCCc1cc(CN(C(=O)[C@H]2CNCC[C@@H]2c2ccc(OCCOc3c(Cl)cc(C)cc3Cl)cc2)C2CC2)cc(OC[C@H]2C[C@@H]2C(=O)OCC(=O)N(C)C)c1 the AUC(0-t) at 24 h [6] was 3.5 µM·h, the Activity (Blood [7]) was 100% and the Activity (Liver [8]) was 66%. For the same compound, the Ki [3] was 200 nM and the Activity (Blood [9]) was 1%.
With CCOC(=O)OC(C)OC(=O)[C@H]1C[C@@H]1COc1cc(CCCOC)cc(CN(C(=O)[C@H]2CNCC[C@@H]2c2ccc(OCCOc3c(Cl)cc(C)cc3Cl)cc2)C2CC2)c1 (stereo partly specified) the Activity (Blood [7]) was 100%, the Activity (Liver [8]) was 81% and the Activity (Liver [10]) was 90%. It also gave an Activity (Blood [9]) of 38%.
In the case of COCCCc1cc(CN(C(=O)[C@H]2CNCC[C@@H]2c2ccc(OCCOc3c(Cl)cc(C)cc3Cl)cc2)C2CC2)cc(OC[C@H]2C[C@@H]2C(=O)OCOC(=O)C(C)(C)C)c1, the AUC(0-t) at 24 h [6] is reported as 0.2 µM·h, the Activity (Blood [7]) is reported as 100% and the Activity (Liver [8]) is reported as 83%. It also gave an Activity (Liver [10]) of 95%, a Ki [3] of 40 nM and an Activity (Blood [9]) of 56%.
In the case of COCCCc1cc(CN(C(=O)[C@H]2CN(C(=O)OCc3oc(=O)oc3C)CC[C@@H]2c2ccc(OCCOc3c(Cl)cc(C)cc3Cl)cc2)C2CC2)cc(OC[C@H]2C[C@@H]2C(=O)O)c1, the AUC(0-t) at 24 h [11] is reported as 0.2 µM·h, the Activity (Blood [7]) is reported as 93% and the Activity (Liver [8]) is reported as 98%. For the same compound, the Activity (Liver [10]) was 99%, the Ki [3] was 3700 nM and the Activity (Blood [9]) was 11%.
In the case of COCCCc1cc(CN(C(=O)[C@H]2CNCC[C@@H]2c2ccc(OCCOc3c(Cl)cc(C)cc3Cl)cc2)C2CC2)cc(OCC2(CC(=O)O)CC2)c1, the IC50 (Cytochrome P450 3A4 [1]) is reported as > 50000 nM, the AUC(0-t) at 24 h [6] is reported as 0.2 µM·h and the clearance [12] is reported as 49 mL/min/kg. For the same compound, the bioavailability [13] was 2%, the IC50 (Cytochrome P450 3A4 [2]) was > 50000 nM and the Ki [3] was 1000 nM. The IC50 (Renin [5]) was 0.04 nM.
In the case of COCCCc1cc(CN(C(=O)[C@H]2CNCC[C@@H]2c2ccc(OCCOc3c(Cl)cc(C)cc3Cl)cc2)C2CC2)cc(OCC(C)(C)C(=O)O)c1, the IC50 (Cytochrome P450 3A4 [1]) is reported as > 50000 nM, the AUC(0-t) at 24 h [6] is reported as 1.1 µM·h and the clearance [12] is reported as 44 mL/min/kg. For the same compound, the bioavailability [13] was 9%, the IC50 (Cytochrome P450 3A4 [2]) was > 50000 nM and the Ki [3] was 600 nM. For the same compound, the IC50 (Renin [4]) was 29.6 nM and the IC50 (Renin [5]) was 0.06 nM.
With COCCCc1cc(CN(C(=O)[C@H]2CNCC[C@@H]2c2ccc(OCCOc3c(Cl)cc(C)cc3Cl)cc2)C2CC2)cc(OCCC(C)(C)C(=O)O)c1 the IC50 (Cytochrome P450 3A4 [1]) was > 50000 nM, the AUC(0-t) at 24 h [6] was 2.1 µM·h and the clearance [12] was 43 mL/min/kg. The bioavailability [13] was 13%, the IC50 (Cytochrome P450 3A4 [2]) was > 50000 nM and the Ki [3] was 400 nM. The IC50 (Renin [4]) was 9 nM and the IC50 (Renin [5]) was 0.02 nM.
For COCCCc1cc(CN(C(=O)[C@H]2CNCC[C@@H]2c2ccc(OCCOc3c(Cl)cc(C)cc3Cl)cc2)C2CC2)cc(OCCCC(C)(C)C(=O)O)c1, the IC50 (Cytochrome P450 3A4 [1]) was > 50000 nM, the AUC(0-t) at 24 h [6] was 16 µM·h and the clearance [12] was 9.7 mL/min/kg. The bioavailability [13] was 22%, the IC50 (Cytochrome P450 3A4 [2]) was > 50000 nM and the Ki [3] was 200 nM. It also gave an IC50 (Renin [4]) of 6.1 nM and an IC50 (Renin [5]) of 0.01 nM.
In the case of CCC(CC)(CCOc1cc(CCCOC)cc(CN(C(=O)[C@H]2CNCC[C@@H]2c2ccc(OCCOc3c(Cl)cc(C)cc3Cl)cc2)C2CC2)c1)C(=O)O, the IC50 (Cytochrome P450 3A4 [1]) is reported as > 50000 nM, the AUC(0-t) at 24 h [6] is reported as 6.1 µM·h and the clearance [12] is reported as 29 mL/min/kg. The bioavailability [13] was 26%, the IC50 (Cytochrome P450 3A4 [2]) was > 50000 nM and the Ki [3] was 400 nM.
With COCCCc1cc(CN(C(=O)[C@H]2CNCC[C@@H]2c2ccc(OCCOc3c(Cl)cc(C)cc3Cl)cc2)C2CC2)cc(OCCC2(C(=O)O)CCCC2)c1 the IC50 (Cytochrome P450 3A4 [1]) was > 50000 nM, the AUC(0-t) at 24 h [6] was 3.3 µM·h and the clearance [12] was 27 mL/min/kg. The bioavailability [13] was 15%, the IC50 (Cytochrome P450 3A4 [2]) was > 50000 nM and the Ki [3] was 500 nM. The IC50 (Renin [4]) was 12.4 nM and the IC50 (Renin [5]) was 0.01 nM.
With COCCCc1cc(CN(C(=O)[C@H]2CNCC[C@@H]2c2ccc(OCCOc3c(Cl)cc(C)cc3Cl)cc2)C2CC2)cc(OCC[C@](C)(OC)C(=O)O)c1 the IC50 (Cytochrome P450 3A4 [1]) was > 50000 nM, the AUC(0-t) at 24 h [6] was 1.2 µM·h and the clearance [12] was 23 mL/min/kg. For the same compound, the bioavailability [13] was 3%, the IC50 (Cytochrome P450 3A4 [2]) was > 50000 nM and the Ki [3] was 2300 nM. The IC50 (Renin [4]) was 2.1 nM and the IC50 (Renin [5]) was 0.06 nM.
In the case of COCCCc1cc(CN(C(=O)[C@H]2CNCC[C@@H]2c2ccc(OCCOc3c(Cl)cc(C)cc3Cl)cc2)C2CC2)cc(OC[C@H]2C[C@@H]2C(=O)NS(C)(=O)=O)c1, the IC50 (Cytochrome P450 3A4 [1]) is reported as > 50000 nM, the clearance [12] is reported as 26 mL/min/kg and the bioavailability [13] is reported as 0%. The IC50 (Cytochrome P450 3A4 [2]) was > 50000 nM, the Ki [3] was 500 nM and the IC50 (Renin [4]) was 2.1 nM. The IC50 (Renin [5]) was 0.01 nM.
For COCCCc1cc(CN(C(=O)[C@H]2CNCC[C@@H]2c2ccc(OCCOc3c(Cl)cc(C)cc3Cl)cc2)C2CC2)cc(OCC2(Cc3nn[nH]n3)CC2)c1, the IC50 (Cytochrome P450 3A4 [1]) was > 50000 nM, the clearance [12] was 46 mL/min/kg and the bioavailability [13] was 0%. The IC50 (Cytochrome P450 3A4 [2]) was > 50000 nM, the Ki [3] was 500 nM and the IC50 (Renin [4]) was 5.3 nM.
